Data on 9 compounds can be found in ChEMBL document CHEMBL1134796, “Indenopyrazoles as novel cyclin dependent kinase (CDK) inhibitors” (J Med Chem, 2001).

Test [1] concerns AG1523. Put plainly: Cytotoxic effect on human AG1523 fibroblast cells. Type of test: functional, cell-based.
The target in test [2] is Cyclin-dependent kinase 4/cyclin D1 (Homo sapiens, UniProt P11802). In words: Inhibition of Cyclin Dependent Kinase 4 cyclin D1. Type of test: protein-complex assay. The gist of the method: (§1)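 Lysates of insect cells expressing the cdk and its cyclin partner, run in kinase buffer with ³²P-ATP, GST-Rb fusion substrate and the compound at varying concentrations. Reaction stopped with excess EDTA. GST-Rb captured on GSH-Sepharose beads, washed, and counted by scintillation. IC50 is the concentration giving 50% inhibition of kinase activity.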

Test [3] deals with HCT-116. Put plainly: Inhibition of HCT116 cell proliferation. Conditions: Homo sapiens. Type of test: functional, cell-based. The gist of the method: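 HCT116 cells cultured with compound at increasing concentrations. At selected time points, cells fixed with trichloroacetic acid and stained with sulforhodamine B. Unbound dye washed off, and bound dye extracted for optical density reading.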

Test [4] concerns the target Cyclin-dependent kinase 2/cyclin E (Homo sapiens, UniProt P24941). In words: Inhibition of Cyclin-dependent kinase 2-cyclin E. Type of test: protein-complex assay. The gist of the method: as §1
The target of test [5] is Protein kinase C (PKC). In words: Inhibition of protein kinase C (PKC). Type of test: protein assay.
The target in test [6] is Tyrosine-protein kinase ABL1 (Homo sapiens, UniProt P00519). Put plainly: Inhibition of c-Abl kinase.
Test [7] in a line: Inhibition of protein kinase A (PKA).
For test [8], the system named is Mus musculus. Put plainly: In vivo antitumor activity in mice at 3 mg/kg/day (dosing schedule Q1DX14); 8/8. Type of test: functional. Put shortly:
(§2)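 Female nude mice bearing HCT116 human colon carcinoma xenografts (1 × 10⁷ cells/animal, injected s.c. into the inguinal region). Drug was given ip once daily for 14 days, starting 7 days after cell injection. On day 15 after dosing, tumors were excised and weighed. Tumor growth inhibition index (%) = (1 − mean net tumor weight treated/control) × 100. Survivors reflect acute drug toxicity.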

Test [9] deals with Mus musculus. Put plainly: In vivo antitumor activity in mice at 10 mg/kg/day (dosing schedule Q1DX14); 8/8. Type of test: functional. The gist of the method: as §2
The subject of test [10] is Mus musculus. In words: In vivo antitumor activity in mice at 3 mg/kg/day (dosing schedule Q1DX14). Type of test: functional. Put shortly:
(§3)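 Female nude mice carrying HCT116 human colon carcinoma xenografts, 1 × 10⁷ cells injected subcutaneously into the inguinal region. Drug given intraperitoneally once daily for 14 days, starting 7 days after cell injection. Tumors excised and weighed on day 15 post-dosing. Growth inhibition index (%) = (1 − mean net tumor weight treated/mean net tumor weight control) × 100.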

Test [11] has as its system Mus musculus. In words: In vivo antitumor activity in mice at 30 mg/kg/day (dosing schedule Q1DX14); 8/8. Type of test: functional. The gist of the method:
as §2

Test [12] has as its system Mus musculus. In words: In vivo antitumor activity in mice at 10 mg/kg/day (dosing schedule Q1DX14). Type of test: functional. The gist of the method: as §3
The test system of test [13] is Mus musculus. In words: In vivo antitumor activity in mice at 30 mg/kg/day (dosing schedule Q1DX14). Type of test: functional. Put shortly: as §3
Test [14] relates to Mus musculus. In words: In vivo antitumor activity in mice at 7.5 mg/kg/day (dosing schedule Q1DX14). Type of test: functional. Put shortly: as §3
Test [15] concerns Mus musculus. In words: In vivo antitumor activity in mice at 7.5 mg/kg/day (dosing schedule Q1DX14); 5/8. Type of test: functional. Put shortly: as §2
The test system of test [16] is Mus musculus. In words: In vivo antitumor activity in mice at 1 mg/kg/day (dosing schedule Q1DX14); 8/8. Type of test: functional. Put shortly: as §2
Test [17] relates to Mus musculus. Put plainly: In vivo antitumor activity in mice at 1 mg/kg/day (dosing schedule Q1DX14). Type of test: functional. The gist of the method: as §3

Chain of Cyclin-dependent kinase 4/cyclin D1 (P11802 whole entry, the tested form may be a part): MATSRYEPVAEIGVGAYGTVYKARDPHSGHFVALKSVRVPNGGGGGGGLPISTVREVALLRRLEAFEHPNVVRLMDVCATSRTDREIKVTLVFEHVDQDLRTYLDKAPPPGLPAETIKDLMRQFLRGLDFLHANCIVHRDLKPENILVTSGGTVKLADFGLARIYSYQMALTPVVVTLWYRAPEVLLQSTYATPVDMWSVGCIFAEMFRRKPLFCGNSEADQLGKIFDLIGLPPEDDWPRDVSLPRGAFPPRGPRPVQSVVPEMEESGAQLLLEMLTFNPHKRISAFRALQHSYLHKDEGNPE
Chain of Cyclin-dependent kinase 4/cyclin D1 (P24385 whole entry, further chain, the tested form may be a part): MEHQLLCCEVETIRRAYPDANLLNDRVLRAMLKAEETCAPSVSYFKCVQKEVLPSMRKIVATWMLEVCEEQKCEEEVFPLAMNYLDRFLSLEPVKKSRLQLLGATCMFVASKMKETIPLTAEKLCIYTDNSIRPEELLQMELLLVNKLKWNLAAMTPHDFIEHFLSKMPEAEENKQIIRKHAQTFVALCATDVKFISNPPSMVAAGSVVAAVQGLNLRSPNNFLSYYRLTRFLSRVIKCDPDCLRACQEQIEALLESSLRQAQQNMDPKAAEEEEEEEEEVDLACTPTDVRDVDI
Chain of Tyrosine-protein kinase ABL1 (P00519 whole entry): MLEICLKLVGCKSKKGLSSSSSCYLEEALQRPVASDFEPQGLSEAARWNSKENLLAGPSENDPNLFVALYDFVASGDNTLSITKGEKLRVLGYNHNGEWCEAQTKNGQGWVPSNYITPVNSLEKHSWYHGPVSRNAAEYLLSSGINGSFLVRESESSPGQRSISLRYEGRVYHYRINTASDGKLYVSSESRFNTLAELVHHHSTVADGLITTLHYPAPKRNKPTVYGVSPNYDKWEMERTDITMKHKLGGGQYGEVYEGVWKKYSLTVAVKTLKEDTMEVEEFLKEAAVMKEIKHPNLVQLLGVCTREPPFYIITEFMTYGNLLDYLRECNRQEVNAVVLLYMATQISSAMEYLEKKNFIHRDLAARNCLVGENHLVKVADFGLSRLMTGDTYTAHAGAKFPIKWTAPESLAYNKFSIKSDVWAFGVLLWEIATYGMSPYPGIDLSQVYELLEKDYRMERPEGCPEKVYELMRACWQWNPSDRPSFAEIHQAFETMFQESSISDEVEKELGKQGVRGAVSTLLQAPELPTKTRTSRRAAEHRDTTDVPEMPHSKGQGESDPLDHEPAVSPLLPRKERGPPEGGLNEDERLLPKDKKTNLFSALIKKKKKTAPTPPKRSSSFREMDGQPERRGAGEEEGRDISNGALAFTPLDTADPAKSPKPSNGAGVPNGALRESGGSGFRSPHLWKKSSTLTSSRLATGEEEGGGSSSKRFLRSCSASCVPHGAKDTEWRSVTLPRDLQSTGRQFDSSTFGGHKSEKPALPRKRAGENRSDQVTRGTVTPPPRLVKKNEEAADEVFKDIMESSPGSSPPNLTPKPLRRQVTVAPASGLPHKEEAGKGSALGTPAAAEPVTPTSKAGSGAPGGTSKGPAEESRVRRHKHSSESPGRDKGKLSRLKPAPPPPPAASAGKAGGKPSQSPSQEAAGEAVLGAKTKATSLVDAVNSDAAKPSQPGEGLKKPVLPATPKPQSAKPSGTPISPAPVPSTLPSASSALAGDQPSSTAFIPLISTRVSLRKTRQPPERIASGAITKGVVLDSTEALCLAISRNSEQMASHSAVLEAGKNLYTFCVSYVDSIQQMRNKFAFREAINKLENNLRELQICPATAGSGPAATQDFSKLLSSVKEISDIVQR

Regarding `COc1ccc(-c2[nH]nc3c2C(=O)c2c(NC(=O)Cc4ccc(N)cc4)cccc2-3)cc1`, the IC50 in test [1] was greater than 24 µM; in test [2], 0.48 µM; in [3] it was 0.4 µM; in test [4], 0.038 µM.

On to `COc1ccc(-c2[nH]nc3c2C(=O)c2c(NC(=O)c4ccccc4)cccc2-3)cc1`, for which the IC50 in test [2] is greater than 250 µM; in test [4], 41 µM.

Take `COc1ccc(-c2[nH]nc3c2C(=O)c2c(NC(=O)C(C)(C)C)cccc2-3)cc1`: the figures for the IC50 in test [2], in test [3] and in test [4] were 45 µM, 7.5 µM and 2.1 µM, respectively.

For the compound `COc1ccc(-c2[nH]nc3c2C(=O)c2c(NC(=O)C(C)C)cccc2-3)cc1`, the IC50 in test [1] was greater than 28 µM; in [2] it was 35 µM; in test [3], 2.9 µM; in [4] it was 1.4 µM.

As to `COc1ccc(-c2[nH]nc3c2C(=O)c2ccccc2-3)cc1`, the IC50 in test [2] was 45 µM; in test [5], greater than 725 µM; in [6], greater than 725 µM; in test [7] it was 239 µM; in [4] it was 26 µM.

Take `COc1ccc(-c2[nH]nc3c2C(=O)c2c(NC=O)cccc2-3)cc1`: the No. survived in test [8], in [9] and in test [11] was 8 each time. The IC50 in [1] was greater than 63 µM; in test [2] it was 0.2 µM; in [3], 0.69 µM; in [4], 0.08 µM. The Tumor weight in test [10] is listed as 1171 mg; in test [12], 871 mg; in test [13], 608 mg. Also, the inhibition in vivo at 3 mg/kg/day in test [10] was determined as 0%. The inhibition in vivo at 10 mg/kg/day in test [12] turned out to be 19%. The compound further showed an inhibition in vivo at 30 mg/kg/day in test [13] of 43%.

With `COc1ccc(-c2[nH]nc3c2C(=O)c2c(NC(C)=O)cccc2-3)cc1`, the IC50 was 0.45 µM in [2], 2.7 µM in test [3] and 0.27 µM in [4].

In test [14], `CN1CCC(c2c(O)cc(O)c3c(=O)cc(-c4ccccc4Cl)oc23)[C@@H](O)C1` (mixture of isomers) yielded a Tumor weight of 538 mg and an inhibition in vivo at 7.5 mg/kg/day of 50%. This compound returned a No. survived in test [15] of 5.

The compound `CO[C@@]12[C@H](COC(N)=O)C3=C(C(=O)C(C)=C(N)C3=O)N1C[C@@H]1N[C@@H]12` [MITOMYCIN] registered a No. survived in test [16] of 8. Also, in test [17], the Tumor weight came to 455 mg and the inhibition in vivo at 1 mg/kg/day was determined as 58%.
